# Data taken from ChEMBL document CHEMBL1125219, “A selective, reversible, competitive inhibitor of monoamine oxidase A containing no nitrogen, with negligible potentiation of tyramine-induced blood pressure rise” (J Med Chem, 1991).
# Key:
# [1] = target: T1, Amine oxidase [flavin-containing] A (Rattus norvegicus, UniProt P21396); experiment: The compound was tested in vitro for inhibition of Monoamine Oxidase A from rat brain
# T1 sequence (P21396 whole entry): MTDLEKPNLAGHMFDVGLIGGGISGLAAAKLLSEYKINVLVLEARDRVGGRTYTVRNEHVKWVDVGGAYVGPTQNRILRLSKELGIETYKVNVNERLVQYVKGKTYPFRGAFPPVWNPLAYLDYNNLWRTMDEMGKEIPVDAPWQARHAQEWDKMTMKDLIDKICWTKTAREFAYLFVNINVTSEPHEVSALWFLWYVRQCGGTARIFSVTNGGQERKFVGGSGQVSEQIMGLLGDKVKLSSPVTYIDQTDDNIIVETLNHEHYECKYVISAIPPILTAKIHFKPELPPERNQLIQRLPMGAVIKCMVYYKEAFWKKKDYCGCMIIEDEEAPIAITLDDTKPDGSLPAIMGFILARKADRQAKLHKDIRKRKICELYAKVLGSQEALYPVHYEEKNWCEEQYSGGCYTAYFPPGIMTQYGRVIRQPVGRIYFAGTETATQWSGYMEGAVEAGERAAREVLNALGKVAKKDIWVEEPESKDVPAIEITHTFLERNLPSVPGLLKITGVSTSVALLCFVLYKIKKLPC
# Method in brief: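 Double-label radiometric assay on washed rat brain mitochondria with the test agent in vitro. Substrates were at about twice Km, and each activity was independent of the other.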
# [2] = target: T1, Amine oxidase [flavin-containing] A; experiment: The compound was tested ex vivo for percentage inhibition of Monoamine Oxidase A in rat brain at 30 mg/kg; format: functional, organism-based; design: dose 30 mg/kg
# [3] = target: T2, Amine oxidase [flavin-containing] A (Homo sapiens, UniProt P21397); experiment: In vitro binding affinity towards Monoamine Oxidase A in human
# T2 sequence (P21397 whole entry): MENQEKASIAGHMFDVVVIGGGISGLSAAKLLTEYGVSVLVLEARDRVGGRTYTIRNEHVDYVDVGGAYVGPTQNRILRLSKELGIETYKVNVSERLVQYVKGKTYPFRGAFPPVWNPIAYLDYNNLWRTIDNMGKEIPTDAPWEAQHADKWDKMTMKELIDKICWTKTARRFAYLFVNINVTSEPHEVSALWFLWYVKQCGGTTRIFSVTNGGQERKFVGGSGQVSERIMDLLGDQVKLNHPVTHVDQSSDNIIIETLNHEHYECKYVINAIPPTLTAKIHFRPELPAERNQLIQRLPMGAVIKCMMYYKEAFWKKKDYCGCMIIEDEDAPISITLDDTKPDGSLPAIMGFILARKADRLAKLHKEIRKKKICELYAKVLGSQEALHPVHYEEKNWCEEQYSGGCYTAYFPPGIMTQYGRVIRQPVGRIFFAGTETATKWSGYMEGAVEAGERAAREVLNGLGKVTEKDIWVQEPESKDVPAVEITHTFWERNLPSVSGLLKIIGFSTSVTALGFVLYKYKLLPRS
# [4] = target: T1, Amine oxidase [flavin-containing] A; experiment: In vitro binding affinity towards Monoamine Oxidase A in rat
# [5] = target: T1, Amine oxidase [flavin-containing] A; experiment: In vivo effective dose against Monoamine Oxidase A in rat brain; format: functional, organism-based
# [6] = target: T1, Amine oxidase [flavin-containing] A; experiment: The compound was tested ex vivo for inhibition of Monoamine Oxidase A in rat brain; format: functional, tissue-based
# [7] = target: T1, Amine oxidase [flavin-containing] A; experiment: The compound was tested ex vivo for percentage inhibition of Monoamine Oxidase A in rat brain at 20 mg/Kg; format: functional, tissue-based
# [8] = target: T1, Amine oxidase [flavin-containing] A; experiment: The compound was tested ex vivo for percentage inhibition of Monoamine Oxidase A in rat brain at 20 mg/kg; NS=No significant inhibition; format: functional, organism-based; design: dose 20 mg/kg
IC50 [1] [nM],ED50 [6] [mg/kg],SMILES,further results
35,20,CCc1cccc2c1S(=O)(=O)c1ccccc1O2,Ki [3]: 10 nM; Ki [4]: 10 nM; ED50 [5]: 8 mg/kg
20,–,O=S1(=O)c2ccccc2Oc2cccc(CCO)c21,inhibition at 20 mg/kg [7]: 55%
30000,–,O=C(O)Cc1cccc2c1S(=O)(=O)c1ccccc1O2,Inhibition [8]: Not Active

# Second part, the compound before the results:
SMILES,IC50 [1] [nM],ED50 [6] [mg/kg],further results
CC(=O)c1cccc2c1S(=O)(=O)c1ccccc1O2,2000,–,inhibition at 30 mg/kg [2]: 70%
O=S1(=O)c2ccccc2Oc2cccc(C(O)CO)c21 (configuration not stated),1200,20,–
CC(O)c1cccc2c1S(=O)(=O)c1ccccc1O2 (configuration not stated),400,30,–
C=Cc1cccc2c1S(=O)(=O)c1ccccc1O2,40,20,–
